Source: ChEMBL document CHEMBL1250442, “Inhibiting gene expression at transcription start sites in chromosomal DNA with antigene RNAs” (Nat Chem Biol, 2005)
Active and inactive are the calls of the source. The rule behind the calls is not given here.

Legend:
T47D [1] = assay: Inhibition of PR-A gene expression in human T47D cells at 25 nM by syber green assay in presence of 10 nM estradiol; type: functional, cell-based
T47D [2] = assay: Inhibition of PR-B mRNA gene expression in human T47D cells at 100 nM by syber green assay; type: functional
How it was run: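 T47D cells in RPMI-1640 with 10% FBS, NEAA, insulin, 37 °C, 5% CO2. Plated two days before transfection without antibiotics. Oligofectamine-mediated duplex RNA transfection at 100 nM final, medium changed at 24 h, harvest five days post-transfection. Total RNA extracted with TRIzol. hPR mRNA quantified by SYBR Green qPCR: 50 °C 2 min, 95 °C 10 min, then 40 cycles of 95 °C 15 s / 60 °C 1 min.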

T47D [3] = assay: Inhibition of PR-A gene expression in human T47D cells at 25 nM by syber green assay; type: functional
How it was run: (§1)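 T47D cells plated at 80,000/well without antibiotics two days before Oligofectamine transfection with agRNA duplex (25 or 100 nM final); medium changed at 24 h, harvest day 5 unless stated otherwise. TRIzol total RNA; PR mRNA by real-time PCR with SYBR Green: 50 °C 2 min, 95 °C 10 min, 40 cycles 95 °C 15 s/60 °C 1 min.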

T47D [4] = assay: Inhibition of PR-B gene expression in human T47D cells at 25 nM by syber green assay in presence of 10 nM estradiol; type: functional, cell-based
T47D [5] = assay: Inhibition of PR-A mRNA gene expression in human T47D cells at 100 nM by syber green assay; type: functional; how it was run: as §1
T47D [6] = assay: Inhibition of PR-B gene expression in human T47D cells at 25 nM by syber green assay; type: functional; how it was run: as §1

Structure (SMILES)	inhibition (T47D [1])	inhibition at 0.1 µM (T47D [2]) [%]	inhibition at 0.025 µM (T47D [3]) [%]	inhibition (T47D [4])	inhibition at 0.1 µM (T47D [5]) [%]	inhibition at 0.025 µM (T47D [6]) [%]
Cc1cn(CC(=O)N(CCNC(=O)CN(CCNC(=O)CN(CCNC(=O)CN(CCNC(=O)CN(CCNC(=O)CN(CCNC(=O)CN(CCNC(=O)CN(CCNC(=O)CN(CCNC(=O)CN(CCNC(=O)CN(CCNC(=O)CN(CCNC(=O)CN(CCNC(=O)CN(CCNC(=O)CN(CCNC(=O)CN(CCNC(=O)CN(CCNC(=O)CN(CCNC(=O)CN(CCNC(=O)CN(CCNC(=O)CN(CCNC(=O)CN)C(=O)Cn2ccc(N)nc2=O)C(=O)Cn2ccc(=O)[nH]c2=O)C(=O)Cn2cnc3c(=O)[nH]c(N)nc32)C(=O)Cn2cnc3c(=O)[nH]c(N)nc32)C(=O)Cn2ccc(N)nc2=O)C(=O)Cn2ccc(N)nc2=O)C(=O)Cn2cnc3c(N)ncnc32)C(=O)Cn2cnc3c(=O)[nH]c(N)nc32)C(=O)Cn2ccc(=O)[nH]c2=O)C(=O)Cn2ccc(N)nc2=O)C(=O)Cn2ccc(N)nc2=O)C(=O)Cn2cnc3c(N)ncnc32)C(=O)Cn2ccc(N)nc2=O)C(=O)Cn2cnc3c(N)ncnc32)C(=O)Cn2cnc3c(=O)[nH]c(N)nc32)C(=O)Cn2ccc(N)nc2=O)C(=O)Cn2ccc(=O)[nH]c2=O)C(=O)Cn2cnc3c(=O)[nH]c(N)nc32)C(=O)Cn2ccc(=O)[nH]c2=O)C(=O)Cn2cc(C)c(=O)[nH]c2=O)CC(=O)O)c(=O)[nH]c1=O	Active	71	< 20	Active	26	< 20
Cc1cn(CC(=O)N(CCNC(=O)CN(CCNC(=O)CN(CCNC(=O)CN(CCNC(=O)CN(CCNC(=O)CN(CCNC(=O)CN(CCNC(=O)CN(CCNC(=O)CN(CCNC(=O)CN(CCNC(=O)CN(CCNC(=O)CN(CCNC(=O)CN(CCNC(=O)CN(CCNC(=O)CN(CCNC(=O)CN(CCNC(=O)CN(CCNC(=O)CN(CCNC(=O)CN(CCNC(=O)CN(CCNC(=O)CN)C(=O)Cn2cnc3c(N)ncnc32)C(=O)Cn2cnc3c(=O)[nH]c(N)nc32)C(=O)Cn2ccc(N)nc2=O)C(=O)Cn2ccc(=O)[nH]c2=O)C(=O)Cn2cnc3c(=O)[nH]c(N)nc32)C(=O)Cn2ccc(=O)[nH]c2=O)C(=O)Cn2ccc(N)nc2=O)C(=O)Cn2ccc(=O)[nH]c2=O)C(=O)Cn2cnc3c(=O)[nH]c(N)nc32)C(=O)Cn2cnc3c(=O)[nH]c(N)nc32)C(=O)Cn2ccc(N)nc2=O)C(=O)Cn2ccc(N)nc2=O)C(=O)Cn2cnc3c(N)ncnc32)C(=O)Cn2cnc3c(=O)[nH]c(N)nc32)C(=O)Cn2ccc(=O)[nH]c2=O)C(=O)Cn2ccc(N)nc2=O)C(=O)Cn2ccc(N)nc2=O)C(=O)Cn2cnc3c(N)ncnc32)C(=O)Cn2ccc(N)nc2=O)CC(=O)NCCN(CC(=O)NCC(=O)O)C(=O)Cn2cc(C)c(=O)[nH]c2=O)c(=O)[nH]c1=O	Active	87	34	Active	63	40
Cc1cn(CC(=O)N(CCNC(=O)CN(CCNC(=O)CN(CCNC(=O)CN(CCNC(=O)CN(CCNC(=O)CN(CCNC(=O)CN(CCNC(=O)CN(CCNC(=O)CN(CCNC(=O)CN(CCNC(=O)CN(CCNC(=O)CN(CCNC(=O)CN(CCNC(=O)CN(CCNC(=O)CN(CCNC(=O)CN(CCNC(=O)CN(CCNC(=O)CN(CCNC(=O)CN(CCNC(=O)CN(CCNC(=O)CN)C(=O)Cn2cnc3c(=O)[nH]c(N)nc32)C(=O)Cn2ccc(N)nc2=O)C(=O)Cn2ccc(=O)[nH]c2=O)C(=O)Cn2cnc3c(=O)[nH]c(N)nc32)C(=O)Cn2ccc(N)nc2=O)C(=O)Cn2ccc(N)nc2=O)C(=O)Cn2ccc(=O)[nH]c2=O)C(=O)Cn2cnc3c(=O)[nH]c(N)nc32)C(=O)Cn2cnc3c(=O)[nH]c(N)nc32)C(=O)Cn2ccc(N)nc2=O)C(=O)Cn2ccc(N)nc2=O)C(=O)Cn2cnc3c(N)ncnc32)C(=O)Cn2cnc3c(=O)[nH]c(N)nc32)C(=O)Cn2ccc(=O)[nH]c2=O)C(=O)Cn2ccc(N)nc2=O)C(=O)Cn2ccc(N)nc2=O)C(=O)Cn2cnc3c(N)ncnc32)C(=O)Cn2ccc(N)nc2=O)C(=O)Cn2cnc3c(N)ncnc32)CC(=O)NCCN(CC(=O)NCC(=O)O)C(=O)Cn2cc(C)c(=O)[nH]c2=O)c(=O)[nH]c1=O	Active	28	< 20	Active	< 20	< 20
